ChEMBL document CHEMBL2057080, “Synthesis, biological evaluation, and structure-activity relationships of a novel class of apurinic/apyrimidinic endonuclease 1 inhibitors” (J Med Chem, 2012)
Calls of active or inactive are those of the source. The calls are words filed in the database; no cut-off is given here.

Key:
[1] = molecular target: T1, DNA repair nuclease/redox regulator APEX1 (Homo sapiens, UniProt P27695); experiment: Inhibition of human recombinant APE1 after 15 mins by fluorescence based HTS assay
Procedure, shortened: (§1)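 APE1 inhibition was measured in the fluorescence-based qHTS format at up to 57 µM. IC50 is the average of three separate experiments.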

[2] = molecular target: T1, DNA repair nuclease/redox regulator APEX1; experiment: Inhibition of APE1 in human HeLa whole cell extract using […]-5'-AP-DNA as substrate assessed as activity remaining at 100 uM incubated for 15 mins prior to substrate addition measured after 5 mins by PAGE analysis relative to control
Procedure, shortened: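 HeLa whole cell extract (300 ng; KCl-extracted hypotonic lysate) was preincubated with inhibitor for 15 min at room temperature, at 100 µM or at 0–100 µM. Then 0.5 pmol 32P AP-DNA was added for 5 min at 37 °C. Samples were run on denaturing PAGE, and incision is reported relative to the no-inhibitor control, from three independent measurements.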

[3] = molecular target: T1, DNA repair nuclease/redox regulator APEX1; experiment: Inhibition of recombinant APE1 using […]-5'-AP-DNA as substrate incubated for 15 mins prior to substrate addition measured after 5 mins by PAGE analysis
[4] = molecular target: T1, DNA repair nuclease/redox regulator APEX1; experiment: Inhibition of human recombinant APE1 at 57 uM after 15 mins by fluorescence based HTS assay; procedure, shortened: as §1
[5] = molecular target: T1, DNA repair nuclease/redox regulator APEX1; experiment: Inhibition of APE1 in human HeLa cells assessed as accumulation of genomic AP sites […] after 24 hrs by aldehyde reactive probe-based assay relative to control; format: cell-based
Procedure, shortened: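 HeLa cells at 80% confluency were exposed for 24 h at 37 °C to DMSO, 275 µM MMS, or 7.5 µM inhibitor, each alone, or to 275 µM MMS plus 7.5 µM inhibitor. Genomic DNA was isolated and adjusted to 100 ng/µL. 10 µL was labelled with aldehyde reactive probe (biotin-hydrazide reagent) and AP sites were quantified by kit. Samples ran in triplicate and were compared with a Student's t test.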

T1 sequence (P27695 whole entry): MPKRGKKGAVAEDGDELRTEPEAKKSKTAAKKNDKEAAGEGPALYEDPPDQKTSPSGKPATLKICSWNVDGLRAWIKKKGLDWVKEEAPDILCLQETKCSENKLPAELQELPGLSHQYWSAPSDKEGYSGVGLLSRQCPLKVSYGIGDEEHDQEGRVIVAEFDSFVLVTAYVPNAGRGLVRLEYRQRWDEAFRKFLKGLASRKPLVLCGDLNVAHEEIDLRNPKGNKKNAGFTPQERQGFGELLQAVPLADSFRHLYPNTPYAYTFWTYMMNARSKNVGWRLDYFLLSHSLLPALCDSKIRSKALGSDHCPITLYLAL

SMILES | IC50 [1] | inhibition [4] | further results
CC(=O)Nc1sc2cnccc2c1-c1nc2ccccc2s1 | > 57 µM | – | –
O=C(CCc1ccccc1)Nc1sc2c(c1-c1nc3ccccc3s1)CCNC2 | > 57 µM | – | –
COC(=O)c1sc2c(c1-c1nc3ccccc3s1)CCNC2 | > 57 µM | – | –
CC(=O)Nc1sc2c(c1-c1nc3ccccc3o1)CCN(C(C)C)C2 | 20.4 µM | – | Activity [2]: 12%; IC50 [3]: 13 µM
C#CCCC(=O)Nc1sc2c(c1-c1nc3ccccc3s1)CCNC2 | 12 µM | – | –
O=C(O)c1cc2cccc([N+](=O)[O-])c2[nH]1 | – | 40% | –
CC(=O)Nc1sc2c(c1-c1nc3ccccc3s1)CNCC2 | – | 31% | –
O=C(Nc1sc2c(c1-c1nc3ccccc3s1)CCNC2)C(F)F | 3.8 µM | – | Activity [2]: 38%; IC50 [3]: 4 µM
Cc1nnc(-c2sc3c(c2-c2nc4ccccc4s2)CCNC3)o1 | > 57 µM | – | –
CC(=O)Nc1sc2c(c1C(=O)O)CCNC2 | – | 29% | –
CC(=O)Nc1sc2c(c1-c1cccs1)CCNC2 | – | 34% | –
CC(=O)Nc1sc2c(c1Br)CCNC2 | – | 30% | –
CC(=O)Nc1sc2c(c1-c1nc3ccccc3s1)CN(C(C)C)C2 | 3.1 µM | – | Activity [2]: 57%; IC50 [3]: 4 µM
CC(C)N1CCc2c(sc(N)c2-c2nc3ccccc3s2)C1 | – | 40% | –
Cc1noc(Nc2sc3c(c2-c2nc4ccccc4s2)CCNC3)n1 | 18.2 µM | – | –
COC(=O)Nc1sc2c(c1-c1nc3ccccc3s1)CCNC2 | 11.1 µM | – | –
O=C(Nc1sc2c(c1-c1nc3ccccc3s1)CCNC2)C(F)(F)F | 17.6 µM | – | –
CC(C)N1CCc2c(sc(NC(=O)Cc3ccccc3)c2-c2nc3ccccc3s2)C1 | – | 53% | –
CC(C)N1CCc2c(sc(NC(=O)c3ccccc3)c2-c2nc3ccccc3s2)C1 | – | 57% | –
C#CCCC(=O)Nc1sc2c(c1-c1nc3ccccc3s1)CCN(C(C)C)C2 | – | 57% | –
CC(=O)Nc1sc2c(c1-c1nc3ccccc3s1)CCNC2 | 2.9 µM | – | Activity [2]: 1.4%; IC50 [3]: 5 µM
O=C(O)c1sc2c(c1-c1nc3ccccc3s1)CCNC2 | > 57 µM | – | –
CC(=O)Nc1sc2c(c1-c1nc3ccccc3s1)CCOC2 | – | 41% | –
CC(=O)Nc1sc2c(c1-c1ccco1)CCNC2 | – | 41% | –
CC(C)N1CCc2c(sc(NC(=O)C3CCCCC3)c2-c2nc3ccccc3s2)C1 | 8.3 µM | – | –
CC(=O)Nc1sc2c(c1-c1nc3ccccc3s1)CCN(Cc1ccccc1)C2 | – | 41% | –
CC(C)N1CCc2c(sc(NC(=O)C(F)F)c2-c2nc3ccccc3s2)C1 | 5.3 µM | – | –

SMILES | IC50 [1] | inhibition [4] | further results
CC(=O)Nc1sc2c(c1-c1nc(-c3ccccc3)cs1)CCN(C(C)C)C2 | 2.9 µM | – | Activity [2]: 15%; IC50 [3]: 3 µM
c1ccc2sc(-c3csc4c3CCNC4)nc2c1 | 25.2 µM | – | –
CC(=O)Nc1sc2c(c1-c1cccc3ccccc13)CCNC2 | > 57 µM | – | –
CC(=O)Nc1sc2c(c1-c1nc3ccccc3s1)CCN(C(=O)OC(C)(C)C)C2 | > 57 µM | – | –
CC(=O)Nc1sc2c(c1-c1ncco1)CCNC2 | – | 45% | –
CC(C)(C)C(=O)Nc1sc2c(c1-c1nc3ccccc3s1)CCNC2 | > 57 µM | – | –
O=C(Nc1sc2c(c1-c1nc3ccccc3s1)CCNC2)C1CC1 | 6 µM | – | –
CC(=O)Nc1sc2c(c1-c1nc3ccccc3s1)CCN(C)C2 | 3.8 µM | – | Activity [2]: 26%; IC50 [3]: 5 µM
CC(=O)Nc1sc2c(c1-c1nc3ccccc3s1)CCS(=O)(=O)C2 | – | 29% | –
CC(=O)Nc1sc2c(c1-c1nc3ccccc3s1)CCCN(C(C)C)C2 | 12.9 µM | – | Activity [2]: 14%; IC50 [3]: 14 µM
CC(=O)Nc1sc2c(c1-c1ccccc1)CCNC2 | – | 42% | –
CC(=O)Nc1sc2c(c1-c1nc3ccccc3s1)CCN(C(C)C)CC2 | 17.6 µM | – | Activity [2]: 1.1%; IC50 [3]: 13 µM
Cc1noc(-c2sc3c(c2-c2nc4ccccc4s2)CCNC3)n1 | > 57 µM | – | –
CC(=O)Nc1cc2c(s1)CNCC2 | – | 47% | –
CC(=O)Nc1sc2c(c1C#N)CCN(C(C)C)C2 | – | 31% | –
CC(=O)Nc1sc2c(c1-c1cc3ccccc3o1)CCNC2 | – | 66% | –
CC(=O)Nc1sc2c(c1-c1nc3ccccc3s1)CCN(C(C)=O)C2 | – | 59% | –
CC(=O)Nc1sc2c(c1-c1cc3ccccc3[nH]1)CCNC2 | > 57 µM | – | –
COS(C)(=O)=O | – | – | inhibition [5]: Active
CC(=O)Nc1sc2c(c1-c1nc3ccccc3s1)CCSC2 | – | 56% | –
O=C(Nc1sc2c(c1-c1nc3ccccc3s1)CCNC2)C1CCCC1 | – | 55% | –
CCCCC(=O)Nc1sc2c(c1-c1nc3ccccc3s1)CCN(C(C)C)C2 | 9.1 µM | – | –
Cc1nnc(Nc2sc3c(c2-c2nc4ccccc4s2)CCNC3)o1 | 19 µM | – | –
CC(=O)Nc1sc2c(c1-c1cc3ccccc3s1)CCNC2 | – | 23% | –
CC(=O)Nc1sc2c(c1-c1nccs1)CCNC2 | – | 55% | –
CC(=O)Nc1sc2c(c1-c1csc3ccccc13)CCNC2 | > 57 µM | – | –
